From ChEMBL document CHEMBL4138092, “Antibacterial activity and mechanism of action of the benzazole acrylonitrile-based compounds: In vitro, spectroscopic, and docking studies” (2017)
In brackets after ≈: the same amount, converted by molar mass. Activity calls are given as the source filed them. No cut-off for these calls is given here.

How the values were obtained:
Bacillus spizizenii [1] = experiment: Antibacterial activity against Bacillus subtilis ATCC 6633 after 24 to 48 hrs by agar well diffusion method; format: functional
Method in brief: (§1)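 Mueller Hinton agar plates spread with bacteria (10⁶ cells/ml). Wells were filled with 50 µl of compound and incubated at 37 °C for 24–48 h. The inhibition zone diameter (mm) was measured with a transparent scale. Amoxicillin 5.0 mg/ml at 50 µl/well served as the positive control.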

Escherichia coli [2] = experiment: Antibacterial activity against Escherichia coli ATCC 25922 after 24 hrs by agar well diffusion method; format: functional; conditions: ATCC 25922, 24 h
Pseudomonas aeruginosa [3] = experiment: Antibacterial activity against Pseudomonas aeruginosa ATCC 27853 after 24 hrs by agar well diffusion method; format: functional; conditions: ATCC 27853, 24 h
Staphylococcus aureus [4] = experiment: Antibacterial activity against Staphylococcus aureus ATCC 25923 after 24 hrs by agar well diffusion method; format: functional; conditions: ATCC 25923, 24 h
Bacillus spizizenii [5] = experiment: Antibacterial activity against Bacillus subtilis ATCC 6633 after 24 hrs by agar well diffusion method; format: functional; conditions: ATCC 6633, 24 h
Escherichia coli [6] = experiment: Antibacterial activity against Escherichia coli ATCC 25922 after 24 to 48 hrs by agar well diffusion method; format: functional; method in brief: as §1
Pseudomonas aeruginosa [7] = experiment: Antibacterial activity against Pseudomonas aeruginosa ATCC 27853 after 24 to 48 hrs by agar well diffusion method; format: functional; method in brief: as §1
Staphylococcus aureus [8] = experiment: Antibacterial activity against Staphylococcus aureus ATCC 25923 after 24 to 48 hrs by agar well diffusion method; format: functional; method in brief: as §1
[9] = biological target: Beta-lactamase (Escherichia coli) (UniProt Q53TY8); experiment: Binding affinity to Escherichia coli beta-lactamase in phosphate buffer at pH 7.4 at 6 10^-5M after 3 mins by UV-vis spectroscopic analysis
Method in brief: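 Compound at 6 × 10^-5 M in 0.01 M phosphate buffer pH 7.4 was titrated with 10 µl aliquots of 1 × 10^-6 M β-lactamase. Absorbance spectra were recorded at 200–700 nm after 3 min equilibration per addition, continuing until no further change (saturation).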

[10] = biological target: Beta-lactamase (Escherichia coli) (UniProt Q53TY8); experiment: Binding affinity to Escherichia coli beta-lactamase in phosphate buffer at pH 7.4 at 6 10^-5M after 3 mins by fluorescence titration analysis
Method in brief: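 Fixed compound concentration in phosphate buffer pH 7.4, titrated with 10 µl additions of 1 × 10^-6 M β-lactamase. Excitation was 280 or 290 nm depending on compound, with emission scanned 300–600 nm and slits 5–10 nm. Readings followed 3 min equilibration per addition in a 1 cm quartz cell, continuing to saturation.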

[11] = biological target: Beta-lactamase (Escherichia coli) (UniProt Q53TY8); experiment: Binding affinity to Escherichia coli beta-lactamase in phosphate buffer at pH 7.4 at 6 10^-5M by CD spectral analysis
Method in brief: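 Successive additions of compound (6 × 10^-5 M) were made to 1.0 mL β-lactamase in phosphate buffer pH 7.4. CD spectra were recorded at 25 °C over 200–700 nm, scan speed 50 nm/min, bandwidth 1 nm.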

[12] = biological target: Beta-lactamase (Escherichia coli) (UniProt Q53TY8); experiment: Binding affinity to Escherichia coli beta-lactamase assessed as chemical shift in phosphate buffer at pH 7.4 after 60 mins by NMR analysis
[13] = test system: Bifidobacterium longum subsp. infantis; experiment: Inhibition of beta-lactamase in Bifidobacterium infantis assessed as potentiation of amoxicillin induced antibacterial activity at 10 to 100% amoxicillin to compound dilution after 24 hrs by agar well diffusion method
Method in brief: (§2)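 Amoxicillin (1.0 µg/ml) was combined with test compound and diluted to 100, 80, 60, 40, 10 and 5%. The mixtures were serially diluted in sterile water, and 100 µl was added to 900 µl nutrient broth. Tubes were inoculated with 10 µl of 10⁵ cells/ml and held 24 h at 37±1 °C. Growth/no growth was scored visually. Controls were bacteria in broth alone and sterile broth alone.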

[14] = test system: Bifidobacterium longum subsp. infantis; experiment: Inhibition of beta-lactamase in Bifidobacterium infantis assessed as potentiation of amoxicillin induced antibacterial activity at 5% amoxicillin to compound dilution after 24 hrs by agar well diffusion method; method in brief: as §2
[15] = test system: Escherichia coli ATCC 25922; experiment: Inhibition of beta-lactamase in Escherichia coli ATCC 25922 assessed as potentiation of amoxicillin induced antibacterial activity at 10 to 100% amoxicillin to compound dilution after 24 hrs by agar well diffusion method; method in brief: as §2
[16] = test system: Escherichia coli ATCC 25922; experiment: Inhibition of beta-lactamase in Escherichia coli ATCC 25922 assessed as potentiation of amoxicillin induced antibacterial activity at 5% amoxicillin to compound dilution after 24 hrs by agar well diffusion method; method in brief: as §2
[17] = biological target: Beta-lactamase (Staphylococcus aureus) (UniProt P00807); experiment: Inhibition of beta-lactamase in Staphylococcus aureus ATCC 25923 assessed as potentiation of amoxicillin induced antibacterial activity at 10 to 100% amoxicillin to compound dilution after 24 hrs by agar well diffusion method; method in brief: as §2
[18] = biological target: Beta-lactamase (Staphylococcus aureus) (UniProt P00807); experiment: Inhibition of beta-lactamase in Staphylococcus aureus ATCC 25923 assessed as potentiation of amoxicillin induced antibacterial activity at 5% amoxicillin to compound dilution after 24 hrs by agar well diffusion method; method in brief: as §2
[19] = biological target: Beta-lactamase (Pseudomonas aeruginosa) (UniProt Q79MP6); experiment: Inhibition of beta-lactamase in Pseudomonas aeruginosa ATCC 27853 assessed as potentiation of amoxicillin induced antibacterial activity at 10 to 100% amoxicillin to compound dilution after 24 hrs by agar well diffusion method; method in brief: as §2
[20] = biological target: Beta-lactamase (Pseudomonas aeruginosa) (UniProt Q8RL90); experiment: Inhibition of beta-lactamase in Pseudomonas aeruginosa ATCC 27853 assessed as potentiation of amoxicillin induced antibacterial activity at 5% amoxicillin to compound dilution after 24 hrs by agar well diffusion method; method in brief: as §2
Bifidobacterium longum = experiment: Antibacterial activity against Bifidobacterium infantis after 24 hrs by agar well diffusion method; format: functional, Bifidobacterium longum subsp. infantis
[21] = test system: Bifidobacterium longum subsp. infantis; experiment: Inhibition of beta-lactamase in Bifidobacterium infantis assessed as potentiation of amoxicillin induced antibacterial activity by measuring amoxicillin MIC after 24 hrs by agar well diffusion method (reference value: 1.5 ug/ml); method in brief: as §2
[22] = test system: Escherichia coli ATCC 25922; experiment: Inhibition of beta-lactamase in Escherichia coli ATCC 25922 assessed as potentiation of amoxicillin induced antibacterial activity by measuring amoxicillin MIC after 24 hrs by agar well diffusion method (reference value: 1.5 ug/ml); method in brief: as §2
[23] = biological target: Beta-lactamase (Staphylococcus aureus) (UniProt P00807); experiment: Inhibition of beta-lactamase in Staphylococcus aureus ATCC 25923 assessed as potentiation of amoxicillin induced antibacterial activity by measuring amoxicillin MIC after 24 hrs by agar well diffusion method (reference value: 1.5 ug/ml); method in brief: as §2
[24] = biological target: Beta-lactamase (Pseudomonas aeruginosa) (UniProt Q79MP6); experiment: Inhibition of beta-lactamase in Pseudomonas aeruginosa ATCC 27853 assessed as potentiation of amoxicillin induced antibacterial activity by measuring amoxicillin MIC after 24 hrs by agar well diffusion method (reference value: 1 ug/ml); method in brief: as §2
[25] = test system: Bifidobacterium longum subsp. infantis; experiment: Inhibition of beta-lactamase in Bifidobacterium infantis assessed as potentiation of amoxicillin induced antibacterial activity after 24 hrs by agar well diffusion method; method in brief: as §2
[26] = test system: Escherichia coli ATCC 25922; experiment: Inhibition of beta-lactamase in Escherichia coli ATCC 25922 assessed as potentiation of amoxicillin induced antibacterial activity after 24 hrs by agar well diffusion method; method in brief: as §2
[27] = biological target: Beta-lactamase (Staphylococcus aureus) (UniProt P00807); experiment: Inhibition of beta-lactamase in Staphylococcus aureus ATCC 25923 assessed as potentiation of amoxicillin induced antibacterial activity after 24 hrs by agar well diffusion method; method in brief: as §2
[28] = biological target: Beta-lactamase (Pseudomonas aeruginosa) (UniProt Q8RL90); experiment: Inhibition of beta-lactamase in Pseudomonas aeruginosa ATCC 27853 assessed as potentiation of amoxicillin induced antibacterial activity after 24 hrs by agar well diffusion method; method in brief: as §2
Escherichia coli [29] = experiment: Induction of morphological changes in Escherichia coli ATCC 25922 assessed as cell damage at 0.2 ppm after 2 hrs by uranyl acetate staining based transmission electron microscopic analysis; format: functional, organism-based
Method in brief: (§3)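 E. coli was exposed for 2 h, alongside untreated controls processed identically. Pellets were fixed in Karnovsky's fixative (2% paraformaldehyde, 2.5% glutaraldehyde) for 3–4 h at 25 °C, then washed in 0.1 M phosphate pH 7.2. Cells were adsorbed onto formvar-carbon copper grids and stained 5 min in […] aqueous uranyl acetate. Grids were imaged by TEM at 80 kV.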

Escherichia coli [30] = experiment: Induction of morphological changes in Escherichia coli ATCC 25922 assessed as cell crack at 0.2 ppm after 2 hrs by uranyl acetate staining based transmission electron microscopic analysis; format: functional, organism-based; method in brief: as §3
Escherichia coli [31] = experiment: Induction of morphological changes in Escherichia coli ATCC 25922 assessed as cell rupture at 0.2 ppm after 2 hrs by uranyl acetate staining based transmission electron microscopic analysis; format: functional, organism-based; method in brief: as §3

| Structure (SMILES) | inhibition zone (IZ) (Bacillus spizizenii [1]) [mm] | MIC (Escherichia coli [2]) [µg/mL] | MIC (Pseudomonas aeruginosa [3]) [µg/mL] | MIC (Staphylococcus aureus [4]) [µg/mL] | MIC (Bacillus spizizenii [5]) [µg/mL] | inhibition zone (IZ) (Escherichia coli [6]) [mm] | inhibition zone (IZ) (Pseudomonas aeruginosa [7]) [mm] | inhibition zone (IZ) (Staphylococcus aureus [8]) [mm] | Activity [9] | Activity [10] | Activity [11] | inhibition [13] | inhibition [14] | inhibition [15] | inhibition [16] | inhibition [17] | inhibition [18] | inhibition [19] | inhibition [20] | MIC (Bifidobacterium longum) [µg/mL] | also measured |
| --- | --- | --- | --- | --- | --- | --- | --- | --- | --- | --- | --- | --- | --- | --- | --- | --- | --- | --- | --- | --- | --- |
| CN(C)c1ncc(/C=C(\C#N)c2nc3ccccc3[nH]2)cn1 | 39 | 14.3 (≈ 49.3 µM) | 11.1 (≈ 38.2 µM) | 11.1 (≈ 38.2 µM) | 20 (≈ 68.9 µM) | 50 | 30 | 30 | – | – | – | – | – | – | – | – | – | – | – | – | – |
| N#C/C(=C\c1cnc(Nc2ccc(Cl)cc2)nc1)c1nc2ccccc2[nH]1 | 40 | 9 (≈ 24.1 µM) | 9 (≈ 24.1 µM) | 9 (≈ 24.1 µM) | 13 (≈ 34.9 µM) | 40 | 28 | 32 | Active | Active | Active | Active | inactive | Active | inactive | Active | inactive | Active | inactive | 9 (≈ 24.1 µM) | Activity [12]: Active; MIC [21]: 0.9 µg/mL; MIC [22]: 0.9 µg/mL; MIC [23]: 0.9 µg/mL; MIC [24]: 1.3 µg/mL; fractional inhibitory concentration index (FICI) [25]: 0.2; fractional inhibitory concentration index (FICI) [26]: 0.2; fractional inhibitory concentration index (FICI) [27]: 0.2; fractional inhibitory concentration index (FICI) [28]: 0.2 |
| N#C/C(=C\c1cnc(NCc2ccccc2)nc1)c1nc2ccccc2[nH]1 | 40 | 18 (≈ 51.1 µM) | 18 (≈ 51.1 µM) | 18 (≈ 51.1 µM) | 25 (≈ 70.9 µM) | 45 | 30 | 35 | – | – | – | – | – | – | – | – | – | – | – | – | – |
| N#C/C(=C\c1cnc(N)nc1N)c1nc2ccccc2s1 | 40 | 1 (≈ 3.4 µM) | 1 (≈ 3.4 µM) | 8 (≈ 27.2 µM) | 8 (≈ 27.2 µM) | 47 | 28 | 32 | Active | Active | Active | Active | inactive | Active | inactive | Active | inactive | Active | inactive | 1 (≈ 3.4 µM) | Activity (Escherichia coli [29]): Active; Activity (Escherichia coli [30]): Active; Activity (Escherichia coli [31]): Active; MIC [21]: 0.1 µg/mL; MIC [22]: 0.1 µg/mL; MIC [23]: 0.8 µg/mL; MIC [24]: 0.8 µg/mL; fractional inhibitory concentration index (FICI) [25]: 0.2; fractional inhibitory concentration index (FICI) [26]: 0.2; fractional inhibitory concentration index (FICI) [27]: 0.2; fractional inhibitory concentration index (FICI) [28]: 0.2 |
| CN(C)c1ncc(/C=C(\C#N)c2nc3ccccc3s2)cn1 | 45 | 50 (≈ 163 µM) | 35.8 (≈ 116 µM) | 35.8 (≈ 116 µM) | 50 (≈ 163 µM) | 52 | 32 | 35 | – | – | – | – | – | – | – | – | – | – | – | – | – |
